# In ChEMBL document CHEMBL1128739, “Structure-activity relationships in the 8-amino-6,7,8,9-tetrahydro-3H-benz[e]indole ring system. 2. Effects of 8-amino nitrogen substitution on serotonin receptor binding and pharmacology” (J Med Chem, 1995):
# Calls of active or inactive are those of the source. The calls are words filed in the database; no cut-off is given here.
# Legend:
# Rattus norvegicus [1] = assay: In vivo for biochemical effect against brain area levels of 5-HTP in reserpinized rat hemispheres (mainly cortex).; assay type: functional
# Outline: (§1)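 Male Sprague-Dawley rats (200-300 g) pretreated with reserpine 5 mg/kg sc 18 h before. Injection volume 5 mL/kg, test solutions at neutral pH. DOPA and 5-HTP in limbic system, striatum and hemispheres measured by HPLC with electrochemical detection. Dose-response curves from four to six dose levels (n = 4) per brain area.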
# [2] = biological target: T1, 5-hydroxytryptamine receptor 1B (Homo sapiens, UniProt P28222); assay: The compound was tested in vitro for binding affinity against cloned mammalian 5-hydroxytryptamine 1D receptor beta expressed in CHO cells, by using [3H]5-HT as radioligand; assay type: cell-based; parameters: concentration or dose not given beside the values; conditions: concentration not given here
# Outline: (§2)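 Membranes from CHO cells stably expressing the cloned receptor, made by mechanical disruption in ice-cold Tris/EDTA/EGTA pH 7.4 and differential centrifugation. [3H]serotonin at 1.7 nM in 50 mM Tris, 5 mM MgCl2, 0.1% ascorbic acid, pH 7.4. 11 drug concentrations in duplicate, 1 h at room temperature protected from light, then filtration. Excess serotonin defines nonspecific binding. One-site IC50 fit, Ki by Cheng-Prusoff.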
# Rattus norvegicus [3] = assay: The compound was tested in vivo for biochemical effect against the changes in different brain area levels of DOPA in reserpinized rat limbic system; assay type: functional
# Outline: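 Rats (male Sprague-Dawley, 200-300 g) received reserpine 5 mg/kg sc 18 h before. Injections 5 mL/kg at neutral pH. DOPA accumulation measured by HPLC with electrochemical detection as an index of DA or NE synthesis rate. Four to six dose levels, n = 4. ED50 from a sigmoidal fit.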
# [4] = biological target: 5-hydroxytryptamine receptor 1D (Homo sapiens, UniProt P28221); assay: In vitro binding affinity against cloned mammalian 5-hydroxytryptamine 1D receptor alpha expressed in CHO cells, by using [3H]5-HT as radioligand; assay type: cell-based
# Outline: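 Competition binding on CHO-cell membranes (20-60 μg protein) in 50 mM Tris, 5 mM MgCl2, 0.1% ascorbic acid, pH 7.4. Nonspecific binding defined with excess serotonin. 11 drug concentrations, each in duplicate. Incubated 1 h at room temperature, protected from light, then filtered and scintillation counted. IC50 taken from a one-site fit; Ki by Cheng-Prusoff.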
# D(2) dopamine receptor [5] = biological target: T2, D(2) dopamine receptor (Rattus norvegicus, UniProt P61169); assay: Binding affinity rat Dopamine receptor D2 expressed in CHO-K1 cells by [3H]U-86170 displacement.; assay type: cell-based
# Rattus norvegicus [6] = assay: The compound was tested in vivo for biochemical effect against the changes in different brain area levels of DOPA in reserpinized rat hemispheres (mainly cortex); inactive at dose 50 uM/kg; Inactive; assay type: functional, organism-based
# Rattus norvegicus [7] = assay: In vivo changes in different brain area levels of 5-HTP in reserpinized rat corpus striatum.; assay type: functional
# Outline: (§3)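 Male Sprague-Dawley rats (200-300 g) pretreated with reserpine 5 mg/kg sc 18 h before. Injection volume 5 mL/kg at neutral pH. Brain-region 5-HTP measured by HPLC with electrochemical detection. Dose-response curves used four to six doses, n = 4.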
# Rattus norvegicus [8] = assay: The compound was tested in vivo for biochemical effect against the changes in different brain area levels of DOPA in reserpinized rat corpus striatum; assay type: functional; outline: as §1
# Rattus norvegicus [9] = assay: In vivo changes in different brain area levels of 5-HTP in reserpinized rat limbic system.; assay type: functional; outline: as §3
# [10] = biological target: D(3) dopamine receptor (Rattus norvegicus) (UniProt P19020); assay: The compound was tested in vitro for binding affinity against cloned mammalian Dopamine receptor D3 expressed in CHO cells by, using [3H]spiperone as radioligand; inactive at 10E-6 M; assay type: cell-based
# Rattus norvegicus [11] = assay: The compound was tested in vivo for biochemical effect against the changes in different brain area levels of DOPA in reserpinized rat hemispheres (mainly cortex)at dose 50 uM/kg; inactive; assay type: functional, organism-based
# D(3) dopamine receptor = D(3) dopamine receptor (Rattus norvegicus, UniProt P19020); assay: In vitro binding affinity against cloned mammalian Dopamine receptor D3 expressed in CHO cells by, using [3H]-spiperone as radioligand; assay type: cell-based
# [12] = biological target: T1, 5-hydroxytryptamine receptor 1B; assay: In vitro binding affinity against cloned mammalian 5-hydroxytryptamine 1D receptor beta expressed in CHO cells, by using [3H]5-HT as radioligand; assay type: cell-based; outline: as §2
# Rattus norvegicus [13] = assay: The compound was tested in vivo for biochemical effect against the changes in different brain area levels of DOPA in reserpinized rat corpus striatum at dose 12.5 uM/kg; Partial effect; assay type: functional, organism-based; outline: as §1
# Rattus norvegicus [14] = assay: The compound was tested in vivo for biochemical effect against the changes in different brain area levels of DOPA in reserpinized rat hemispheres (mainly cortex)at does 12.5 uM/kg; Inactive; assay type: functional, organism-based; outline: as §1
# Rattus norvegicus [15] = assay: The compound was tested in vivo for biochemical effect against the changes in different brain area levels of DOPA in reserpinized rat limbic system at does 12.5 uM/kg; Partial effect; assay type: functional, organism-based; outline: as §1
# Rattus norvegicus [16] = assay: The compound was tested in vivo for biochemical effect against the changes in different brain area levels of DOPA in reserpinized rat hemispheres (mainly cortex) at dose of 3.1 micro/kg; Inactive; assay type: functional, organism-based; outline: as §1
# Rattus norvegicus [17] = assay: The compound was tested in vivo for biochemical effect against the changes in different brain area levels of DOPA in reserpinized rat limbic system at dose 12.5 uM/kg; Partial effect; assay type: functional, organism-based
# Rattus norvegicus [18] = assay: The compound was tested in vivo for biochemical effect against the changes in different brain area levels of DOPA in reserpinized rat hemispheres (mainly cortex)at dose 12.5 uM/kg; Partial effect; assay type: functional, organism-based
# D(2) dopamine receptor [19] = biological target: T2, D(2) dopamine receptor; assay: In vitro binding affinity against cloned mammalian Dopamine receptor D2 expressed in CHO cells using [3H]U-86170 as radioligand; assay type: cell-based; conditions: read-out: Ki
# Outline: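 Membranes from CHO cells (20-60 μg protein) in 20 mM HEPES, 10 mM MgSO4, pH 7.4. Nonspecific binding defined with excess haloperidol. 11 concentrations, each in duplicate. Incubated 1 h at room temperature, then filtered and counted. IC50 from a one-site competition fit, converted to Ki by Cheng-Prusoff.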
# Rattus norvegicus [20] = assay: The compound was tested in vivo for biochemical effect against the changes in different brain area levels of DOPA in reserpinized rat corpus striatum at dose 12.5 uM/kg; Inactive; assay type: functional, organism-based; outline: as §1
# Rattus norvegicus [21] = assay: The compound was tested in vivo for biochemical effect against the changes in different brain area levels of DOPA in reserpinized rat hemispheres (mainly cortex)at dose 12.5 uM/kg; Inactive; assay type: functional, organism-based
# Rattus norvegicus [22] = assay: The compound was tested in vivo for biochemical effect against the changes in different brain area levels of DOPA in reserpinized rat limbic system at dose 12.5 uM/kg; Inactive; assay type: functional, organism-based
# T2 sequence (P61169 whole entry): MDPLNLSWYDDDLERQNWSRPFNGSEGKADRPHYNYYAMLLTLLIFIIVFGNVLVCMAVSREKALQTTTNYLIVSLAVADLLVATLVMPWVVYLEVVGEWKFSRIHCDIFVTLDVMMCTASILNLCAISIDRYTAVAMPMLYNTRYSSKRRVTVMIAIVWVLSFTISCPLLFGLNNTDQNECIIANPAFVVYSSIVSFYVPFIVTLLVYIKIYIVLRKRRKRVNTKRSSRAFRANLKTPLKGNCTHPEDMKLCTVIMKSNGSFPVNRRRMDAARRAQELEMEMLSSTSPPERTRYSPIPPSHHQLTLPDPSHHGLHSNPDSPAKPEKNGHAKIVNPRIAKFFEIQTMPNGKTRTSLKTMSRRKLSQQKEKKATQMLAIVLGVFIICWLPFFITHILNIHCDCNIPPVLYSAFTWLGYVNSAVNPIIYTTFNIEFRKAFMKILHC
# D(3) dopamine receptor, sequence (P19020 whole entry): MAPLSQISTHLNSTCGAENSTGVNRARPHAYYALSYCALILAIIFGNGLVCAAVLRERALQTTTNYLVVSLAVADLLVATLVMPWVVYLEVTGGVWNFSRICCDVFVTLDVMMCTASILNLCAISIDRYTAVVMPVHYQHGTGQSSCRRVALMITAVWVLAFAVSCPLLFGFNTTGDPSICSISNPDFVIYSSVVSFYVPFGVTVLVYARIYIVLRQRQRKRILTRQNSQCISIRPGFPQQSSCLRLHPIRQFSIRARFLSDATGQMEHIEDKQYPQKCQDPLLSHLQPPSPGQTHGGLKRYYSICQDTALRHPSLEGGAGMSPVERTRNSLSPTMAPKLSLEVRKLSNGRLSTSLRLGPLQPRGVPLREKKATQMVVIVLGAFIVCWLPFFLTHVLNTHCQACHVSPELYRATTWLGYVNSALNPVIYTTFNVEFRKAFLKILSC
# T1 sequence (P28222 whole entry): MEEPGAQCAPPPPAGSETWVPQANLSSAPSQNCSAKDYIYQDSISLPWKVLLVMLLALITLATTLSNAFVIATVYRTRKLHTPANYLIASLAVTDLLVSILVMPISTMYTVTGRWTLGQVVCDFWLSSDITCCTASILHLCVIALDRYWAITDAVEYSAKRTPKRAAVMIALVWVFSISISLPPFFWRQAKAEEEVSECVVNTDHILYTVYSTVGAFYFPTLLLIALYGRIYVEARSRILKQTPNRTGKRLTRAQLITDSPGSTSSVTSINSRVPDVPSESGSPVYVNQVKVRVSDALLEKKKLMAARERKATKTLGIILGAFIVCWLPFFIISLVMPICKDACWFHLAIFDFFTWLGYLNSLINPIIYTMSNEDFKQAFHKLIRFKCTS
# 5-hydroxytryptamine receptor 1D, sequence (P28221 whole entry): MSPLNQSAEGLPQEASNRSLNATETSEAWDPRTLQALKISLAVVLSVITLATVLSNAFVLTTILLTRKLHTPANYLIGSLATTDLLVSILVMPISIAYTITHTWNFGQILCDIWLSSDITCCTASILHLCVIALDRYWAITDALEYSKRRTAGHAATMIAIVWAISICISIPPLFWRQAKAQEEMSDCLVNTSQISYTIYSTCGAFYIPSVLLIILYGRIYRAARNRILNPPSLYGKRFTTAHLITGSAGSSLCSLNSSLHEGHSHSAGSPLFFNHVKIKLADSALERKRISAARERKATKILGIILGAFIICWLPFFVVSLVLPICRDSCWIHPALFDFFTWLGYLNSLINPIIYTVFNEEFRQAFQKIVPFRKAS
# D(3) dopamine receptor (Rattus norvegicus), sequence (P19020 whole entry): as the sequence (P19020 whole entry) above
compound,measurement,setting,value
c1cc2c3c(ccc2[nH]1)CCC(N1CCCC1)C3 (stereo unspecified),ED50,Rattus norvegicus [1],0.051 µmol/kg
same,inhibition,[2],< 45%
same,ED50,Rattus norvegicus [3],1.57 µmol/kg
same,Ki,[4],77 nM
same,Ki,D(2) dopamine receptor [5],94 nM
same,ED50,Rattus norvegicus [6],inactive
same,ED50,Rattus norvegicus [7],0.066 µmol/kg
same,ED50,Rattus norvegicus [8],3.26 µmol/kg
same,ED50,Rattus norvegicus [9],0.092 µmol/kg
same,inhibition,[10],< 45%
CCCN(Cc1ccccc1)C1CCc2ccc3[nH]ccc3c2C1 (stereo unspecified),ED50,Rattus norvegicus [11],inactive
same,ED50,Rattus norvegicus [1],6.72 µmol/kg
same,ED50,Rattus norvegicus [3],8.1 µmol/kg
same,Ki,D(3) dopamine receptor; read-out: Ki,43 nM
same,Ki,[4],192 nM
same,Ki,D(2) dopamine receptor [5],22 nM
same,ED50,Rattus norvegicus [7],6.87 µmol/kg
same,ED50,Rattus norvegicus [8],8.77 µmol/kg
same,Ki,[12],4610 nM
same,ED50,Rattus norvegicus [9],7.58 µmol/kg
c1cc2c3c(ccc2[nH]1)CCC(N1CCCCCC1)C3 (stereo unspecified),inhibition,[2],< 45%
same,Ki,[4],340 nM
same,Ki,D(2) dopamine receptor [5],100 nM
same,inhibition,[10],< 45%
CCCN(CCC)[C@H]1CCc2ccc3[nH]cc(C=O)c3c2C1,ED50,Rattus norvegicus [13],Weak activity
same,ED50,Rattus norvegicus [14],inactive
same,ED50,Rattus norvegicus [15],Weak activity
CCCN(CCC)[C@H]1CCc2ccc3[nH]ccc3c2C1,ED50,Rattus norvegicus [16],inactive
O=Cc1c[nH]c2ccc3c(c12)CC(N1CCCC1)CC3 (stereo unspecified),ED50,Rattus norvegicus [17],Weak activity
same,ED50,Rattus norvegicus [18],Weak activity
same,ED50,Rattus norvegicus [1],0.86 µmol/kg
same,ED50,Rattus norvegicus [13],Weak activity
same,Ki,D(3) dopamine receptor; cho,Not Active
same,Ki,D(2) dopamine receptor [19],> 1000 nM
same,ED50,Rattus norvegicus [7],0.58 µmol/kg
same,ED50,Rattus norvegicus [9],0.58 µmol/kg
CCCN(CCCCN1C(=O)CC(C)(C)CC1=O)[C@@H]1CCc2ccc3[nH]cc(C=O)c3c2C1,ED50,Rattus norvegicus [20],inactive
same,ED50,Rattus norvegicus [1],4.63 µmol/kg
same,Ki,D(3) dopamine receptor; read-out: Ki,154 nM
same,ED50,Rattus norvegicus [21],inactive
same,Ki,[4],5 nM
same,Ki,D(2) dopamine receptor [19],62 nM
same,ED50,Rattus norvegicus [7],2.98 µmol/kg
same,Ki,[12],119 nM
same,ED50,Rattus norvegicus [9],3.78 µmol/kg
same,ED50,Rattus norvegicus [22],inactive
